Most compounds without a hit are left out; they make up all but 2.8% or so of the library.
NPY2 pot ag: potentiates or activates human NPY-Y2 receptor. activation, % at 3.6 µM. actives 0.45% (n = 220,000). P49146. cells expressing NPY-Y2, potentiator/agonist read-out; in the data active = activation above about 27%;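 note: cells stimulated with NPY near EC25 plus isoproterenol at EC100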
NPY Y2 blocker: antagonists of human neuropeptide Y receptor Y2. P49146. NPY-Y2 expressing cells, antagonist mode. inhibition, % at 2.7 µM. actives 0.99% (n = 140,000); in the data active = inhibition above about 17%
NPY Y1 blocker: blocks the human neuropeptide Y Y1 receptor; HEK293-CNG Y1 cells, membrane potential fluorescence; NPY at EC95, then isoproterenol; inhibition, % at 3.6 µM; actives 1% (n = 200,000); AID 1040;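 active = inhibition above the campaign mean inhibition of all tested compounds plus 3 SD, cut at about 20% in these data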
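Material: HEK293 Y1/CNG channel cell line | Also added: NPY (25 nM), isoproterenol (1 µM), Ro 20-1724 (25 µM) | Compound: One concentration, 3.6 µM, in 0.4% DMSO | Schedule: 3 h dye uptake, 1 h room-temperature compound, 45 min post-isoproterenol | Signal: Membrane-potential fluorescent dye readout | Read-out: % inhibition of NPY effect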
NPY-Y1 PAM-ag: human NPY-Y1 potentiation or agonism, primary screen; P25929; NPY-Y1 expressing cells, potentiator/agonist activation; activation, % at 3.6 µM; actives 0.37% (n = 220,000); in the data active = activation above about 33%, passing the limit was not always enough;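 note: cells stimulated with NPY at EC10 then isoproterenol at EC100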
EP2 mod: EP2 receptor (human) modulation | P43116 | actives 0.83% (n = 260,000) | AID 940 | EP2-expressing cells, cAMP HTRF FRET, PGE2 co-stimulation | induction, % at 25 µM;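 active = compounds whose cAMP rise, as percent of the full-agonist control response, exceeds 60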;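 note: rat C6 glioma line stably carrying human EP2 under a CMV promoter; the protocol text gives 20 µM as final concentration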
Target sequence (P43116 whole entry, looked up): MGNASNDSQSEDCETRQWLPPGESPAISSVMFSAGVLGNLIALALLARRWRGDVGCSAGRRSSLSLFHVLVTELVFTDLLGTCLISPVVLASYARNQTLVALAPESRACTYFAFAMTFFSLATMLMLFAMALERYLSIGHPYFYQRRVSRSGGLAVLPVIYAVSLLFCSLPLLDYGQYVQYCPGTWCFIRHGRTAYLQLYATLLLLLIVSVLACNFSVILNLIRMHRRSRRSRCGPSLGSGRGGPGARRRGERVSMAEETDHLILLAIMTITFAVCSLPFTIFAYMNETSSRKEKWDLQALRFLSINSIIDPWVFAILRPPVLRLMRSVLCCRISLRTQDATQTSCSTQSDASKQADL
EP2 antag: inhibitors of human EP2 prostaglandin E2 receptor | C6 glioma cells expressing human EP2, cAMP TR-FRET; cells stimulated with saturating PGE2 | inhibition, % at 25 µM | actives 0.52% (n = 260,000) | AID 1422;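 active = percent inhibition above 40 after rounding to a whole number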;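 note: rat C6 glioma host cells with rolipram phosphodiesterase inhibitor present; the protocol text gives 20 µM as final concentration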
EP2 cAMP induct: EP2 receptor cAMP induction, counter-screens negative; actives 47% (n = 1,300); calls only at 20 µM (by protocol); shares compounds with EP2 mod; C6 glioma EP2 cells, cAMP HTRF induction; plus low (about EC15) PGE2 agonist;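 active = cAMP induction above 50% in the main assay while under 30% in all four parallel counter assays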;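 note: rat C6 glioma cells stably expressing human EP2 receptor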
A number is an active result; . = inactive; / = not tested or not shown; + = active, no number.

SMILES	NPY2 pot ag	NPY Y2 blocker	NPY Y1 blocker	NPY-Y1 PAM-ag	EP2 mod	EP2 antag	EP2 cAMP induct
C[C@@H]1CC[C@H]2C(C)(C)C3CC12CC[C@@]3(C)O (some centres undefined)	/	/	/	/	65	.	+
Cc1ccc(C)c(-n2c(SCC(N)=O)nnc2-c2ccco2)c1	/	/	/	/	.	.	/
Cc1cc(NC(=O)Cn2nnc3sc4c(c3c2=O)CCC(C(C)(C)C)C4)no1 (centres undefined)	.	.	.	.	.	.	.
O=C(OCC(=O)N1N=C(c2ccc(Cl)cc2)CC1c1ccco1)c1ccco1 (centres undefined)	.	/	.	.	69	.	.
CCCc1nn2c(N)c(/C=C3\C=Nc4ccccc43)c(=O)nc2s1	.	.	.	.	.	.	/
COc1cc(NC(=O)c2ccnc(N)c2)cc(C(=O)Nc2cccc(C(F)(F)F)c2)c1	/	/	/	/	.	.	/
C/C(=N\NC(=O)NC1CCCCC1)C1CCCCC1	.	.	.	.	71	.	.
CCOc1ccccc1C(=O)Nc1ccsc1C(=O)OC	.	20	21	.	81	.	+
O=c1[nH]c(SCc2cccc(Cl)c2)nc2c1CCCC2	.	.	.	.	66	.	.
Cc1ccc(S(=O)(=O)NCC(=O)N(c2ccccc2)C(C(=O)NCc2ccccc2)c2ccco2)cc1 (centres undefined)	.	.	.	.	68	.	.
Nc1ncc2c(n1)-c1cc(Cl)ccc1SC2	.	/	.	.	.	.	/
Cc1ccc(/C=C/c2nc3ccccc3c(=O)n2CCc2ccccc2)cc1	.	.	.	.	81	.	+
C=CCn1c(SCC(=O)Nc2nc3ccccc3s2)nnc1-c1ccco1	/	/	/	/	.	.	/
CCCOP(=O)(OCCC)c1nc(-c2ccccc2)oc1NCc1ccccc1	.	.	.	.	94	.	+
Cc1occc1-c1nc(-c2ccccn2)no1	.	.	.	.	.	.	/
Cc1ccc2cc(CN(CCN3CCCC3)C(=O)Nc3ccccc3)c(=O)[nH]c2c1C	.	.	.	.	.	.	/
CCCC(c1nnnn1Cc1ccco1)N1CCN(c2ccccc2F)CC1 (centres undefined)	/	/	/	/	.	.	/
O=Cc1ccccc1-n1cccn1	.	/	.	.	.	.	/
CSc1ncc2c(n1)-c1cc(C)ccc1SC2	.	.	.	.	78	.	+
C(=N\Nc1nc2ccccc2[nH]1)/c1cccc2nccnc12	.	/	/	.	.	.	/
c1ccc(CCc2ccccc2-c2nc(-c3cccnc3)no2)cc1	.	.	.	.	82	.	+
COc1ccc(C(=O)N2CCC(C(=O)Nc3ccc(OC)c(Cl)c3)CC2)cc1	/	/	/	/	.	.	/
CC1=CC2C(C(C)C)CCC(C)(O)C2CC1 (centres undefined)	/	/	/	/	65	.	+
CC1Cc2ccccc2N1C(=O)CSc1nnc(Cc2ccccc2)n1CCc1ccccc1 (centres undefined)	.	.	.	.	66	/	.
O=C(Nc1ccccc1N1CCOCC1)c1ccc2ccccc2n1	.	.	.	.	70	.	+
SMILES	NPY2 pot ag	NPY Y2 blocker	NPY Y1 blocker	NPY-Y1 PAM-ag	EP2 mod	EP2 antag	EP2 cAMP induct
Cc1ccc2oc(C(=O)OC(C)C(C)CN(C)C)cc2c1 (centres undefined)	/	/	/	/	.	.	/
O=C(CO/N=C/c1ccccc1)N1c2ccccc2Oc2ccccc21	.	.	.	.	66	.	.
CCOc1ccc(Cl)cc1S(=O)(=O)n1cnc2cc(C)c(C)cc21	.	.	.	.	70	.	+
COc1ccc(S(=O)(=O)N(Cc2ccccc2)Cc2nc(-c3ccccc3)no2)cc1	.	21	41	.	.	.	+
COc1ccc(CCN(Cc2nc(-c3ccccc3)no2)Cc2nc(-c3ccccc3)no2)cc1OC	.	.	.	.	.	.	.
COc1ccccc1CNC(=O)C1(c2ccc(Cl)cc2)CC1	.	.	.	.	69	.	.
O=C(NCc1ccco1)c1ccc(=O)[nH]n1	.	.	.	.	67	.	.
Cc1ccc(S(=O)(=O)C2(C(=O)N[C@H](C)Cn3nnc4ccccc43)CC2)cc1C	/	/	/	/	.	.	/
c1cncc(-c2nc(N3CCOCC3)c3c4c(sc3n2)CCC4)c1	.	/	.	.	.	.	.
CN1CCc2c(sc3c2C(=O)NC(c2cccs2)N3)C1 (centres undefined)	.	.	.	.	.	.	/
COc1cccc(-c2nc(-c3ccc(NC(=O)c4cccnc4)cc3)no2)c1	.	.	.	.	.	.	/
CCCCOc1ccccc1NC(=O)c1scc2c1OCCO2	.	/	.	.	87	.	+
COc1cccc(OC)c1OCCCCN1CCCC1	.	.	.	.	.	.	/
CCOC(=O)c1c(-c2cccs2)csc1NC(=O)COC(=O)c1c(C)noc1C	.	.	.	.	69	.	+
COC(=O)CSc1ccc(C#N)c(SCC(=O)OC)c1	.	.	.	.	.	.	/
NC(=O)CSc1nnc(-c2cccc(S(=O)(=O)N3CCOCC3)c2)n1C1CCCCCC1	.	.	.	.	81	.	.
C=C(C)Cn1c(SCC(=O)c2ccccc2)nc2c1c(=O)[nH]c(=O)n2C	/	/	/	/	.	.	/
CCOP(=O)(OCC)c1nc(-c2ccc(Cl)cc2)oc1NCc1ccccc1	.	/	.	.	78	.	.
CCOC(=O)C(C)n1ncc2c3sc(C)cc3n(C)c2c1=O (centres undefined)	/	/	/	/	.	/	/
O=C(c1cc(-c2ccccn2)nc2ccc(Br)cc12)N1CCc2ccccc2C1	.	.	.	.	66	/	.
C=C/C=C(\C=C/C)c1c[nH]n2c(=O)c(CC(=O)OCC)c(C)nc12	/	/	/	/	.	.	/
CSc1nnc(CSCc2ccc(Cl)cc2Cl)n1-c1ccccc1	.	.	.	.	61	.	+
CCCCN1/C(=C/c2ccc3ccccc3[n+]2CC)Sc2ccccc21	.	/	.	.	.	.	/
CCOC(=O)c1c(-c2cccs2)csc1NC(=O)c1ccncc1	.	.	.	.	.	.	/
CCCn1cnc2sc(CC)cc2c1=O	.	.	.	.	.	.	.
CC(C)CC(NC(=O)c1cccs1)c1nc2cccnc2n1C (centres undefined)	/	/	/	/	.	/	/
C/C(=N\N(Cc1ccccc1)c1ccccc1)c1ccncc1	.	/	.	.	75	.	+
C(=N\N1CCN(C2c3ccccc3-c3ccccc32)CC1)/c1cccnc1	.	.	.	.	74	.	.
CCc1ccc(NC(=S)N(Cc2ccccc2)Cc2ccccn2)cc1	.	/	.	.	70	.	.
COc1ccccc1/C=C(/C(=O)OCC(=O)Nc1ccccc1C(C)C)c1ccccc1	.	.	.	.	68	.	+

Screening results from PubChem BioAssay.
